Source: ChEMBL document CHEMBL1135970, “Identification of a pharmacophore for thrombopoietic activity of small, non-peptidyl molecules. 1. Discovery and optimization of salicylaldehyde thiosemicarbazone thrombopoietin mimics” (J Med Chem, 2002)

Tests used:
Homo sapiens = species on record: Homo sapiens; assay: Thrombopoietin efficacy in human bone marrow cultures was reported; type: functional
[1] = Compound was evaluated for the expression of luciferase activity in BAF3/TPO-Rluc cell line; type: functional, cell-based; settings: Homo sapiens, BAF-3/TPO-Rluc
Summary of the method: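 BAF3/TPO-Rluc cells at (1 × 10⁵)/mL, starved of IL-3 overnight, in growth medium with 0.5% v/v FBS and 30 µM ZnCl₂. Incubated with compound (0.32% DMSO final) or rhuTPO for 3 h at 37 °C, 5% CO₂. Luciferase activity read on a luminometer; each point is the mean of triplicate assays.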

EC50 [1] [nM] | Compound | TPO(max) (Homo sapiens) [%]
350 | O=C(O)c1ccc(N/C(S)=N/N=C/c2cc(Cl)cc(Cl)c2O)cc1 | 30
5600 | Cc1cc(Cl)ccc1/N=C(\S)N/N=C/c1cc(Cl)cc(Cl)c1O | 30
260 | O=S(=O)(O)c1ccc(N/C(S)=N/N=C/c2cc(Cl)cc(Cl)c2O)cc1 | 29
 | O=C(O)c1ccc(N/C(S)=N/N=C/c2cccc(-c3cccc(C(F)(F)F)c3)c2O)cc1 | 100
40 | Cc1ccc(-n2[nH]c(C)c(/N=N/c3c(O)cc(S(=O)(=O)O)c4ccccc34)c2=O)cc1C | 100
 | Cc1ccc(-c2cccc(/C=N/N=C(\S)Nc3cccc(C(=O)O)c3)c2O)cc1C | 90
